The text below walks through data of ChEMBL document CHEMBL4732170, “Discovery of Small-Molecule Antagonists of the PWWP Domain of NSD2” (J Med Chem, 2021).

The target of assay [1] is T1, Histone-lysine N-methyltransferase NSD2 (Homo sapiens, UniProt O96028).
T1 sequence (O96028 whole entry): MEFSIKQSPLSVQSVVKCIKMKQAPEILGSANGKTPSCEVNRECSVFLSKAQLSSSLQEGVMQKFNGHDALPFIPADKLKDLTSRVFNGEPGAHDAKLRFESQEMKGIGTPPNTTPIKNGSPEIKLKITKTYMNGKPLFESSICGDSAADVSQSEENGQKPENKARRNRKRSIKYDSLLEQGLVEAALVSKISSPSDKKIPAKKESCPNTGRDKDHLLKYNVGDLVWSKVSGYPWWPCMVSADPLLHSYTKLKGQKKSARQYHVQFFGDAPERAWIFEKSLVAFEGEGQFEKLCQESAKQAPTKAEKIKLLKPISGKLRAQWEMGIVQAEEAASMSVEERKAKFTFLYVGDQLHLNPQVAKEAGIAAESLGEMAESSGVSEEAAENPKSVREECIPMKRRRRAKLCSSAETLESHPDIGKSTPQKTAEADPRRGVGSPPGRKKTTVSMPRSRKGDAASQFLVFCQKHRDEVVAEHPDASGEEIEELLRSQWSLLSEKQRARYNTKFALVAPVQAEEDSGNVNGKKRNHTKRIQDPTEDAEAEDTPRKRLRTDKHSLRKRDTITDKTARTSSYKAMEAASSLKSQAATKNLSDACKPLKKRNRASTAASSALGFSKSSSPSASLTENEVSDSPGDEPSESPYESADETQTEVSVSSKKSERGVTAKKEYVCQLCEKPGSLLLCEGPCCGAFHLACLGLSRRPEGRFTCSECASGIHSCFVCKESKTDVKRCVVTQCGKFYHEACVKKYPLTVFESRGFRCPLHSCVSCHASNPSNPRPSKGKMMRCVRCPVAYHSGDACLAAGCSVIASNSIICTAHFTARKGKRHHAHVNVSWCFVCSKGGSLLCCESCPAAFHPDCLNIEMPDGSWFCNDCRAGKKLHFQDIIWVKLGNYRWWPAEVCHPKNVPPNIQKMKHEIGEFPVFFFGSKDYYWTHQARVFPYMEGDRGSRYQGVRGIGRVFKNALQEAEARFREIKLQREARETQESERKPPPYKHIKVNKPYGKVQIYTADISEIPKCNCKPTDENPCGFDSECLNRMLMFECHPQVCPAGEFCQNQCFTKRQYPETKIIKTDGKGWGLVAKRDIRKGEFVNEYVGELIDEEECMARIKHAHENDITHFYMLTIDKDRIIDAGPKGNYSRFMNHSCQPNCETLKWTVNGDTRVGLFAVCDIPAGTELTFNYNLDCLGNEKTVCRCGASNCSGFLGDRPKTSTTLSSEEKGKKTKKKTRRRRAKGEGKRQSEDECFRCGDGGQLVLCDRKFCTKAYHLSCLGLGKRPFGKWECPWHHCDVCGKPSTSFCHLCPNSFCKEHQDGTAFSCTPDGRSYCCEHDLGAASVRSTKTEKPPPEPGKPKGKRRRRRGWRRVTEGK
The assay can be described thus: Binding affinity to NSD2 PWWP1 domain (unknown origin) assessed as dissociation constant by isothermal titration calorimetric analysis. The procedure, abridged:
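Reverse ITC: purified NSD2-PWWP1 (aa 211-350, human, E. coli-expressed, His-tag removed) dialyzed into 20 mM Tris pH 7.5, 100 mM NaCl. Protein at 1 mM titrated into cell holding 40 μM ligand, 1% DMSO in both. Twelve 4 μL injections at 25 °C. Kd from one-binding-site model fit.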

The target in assay [2] is T2, Histone-lysine N-methyltransferase NSD3 (Homo sapiens) (UniProt Q9BZ95).
T2 sequence (whole entry): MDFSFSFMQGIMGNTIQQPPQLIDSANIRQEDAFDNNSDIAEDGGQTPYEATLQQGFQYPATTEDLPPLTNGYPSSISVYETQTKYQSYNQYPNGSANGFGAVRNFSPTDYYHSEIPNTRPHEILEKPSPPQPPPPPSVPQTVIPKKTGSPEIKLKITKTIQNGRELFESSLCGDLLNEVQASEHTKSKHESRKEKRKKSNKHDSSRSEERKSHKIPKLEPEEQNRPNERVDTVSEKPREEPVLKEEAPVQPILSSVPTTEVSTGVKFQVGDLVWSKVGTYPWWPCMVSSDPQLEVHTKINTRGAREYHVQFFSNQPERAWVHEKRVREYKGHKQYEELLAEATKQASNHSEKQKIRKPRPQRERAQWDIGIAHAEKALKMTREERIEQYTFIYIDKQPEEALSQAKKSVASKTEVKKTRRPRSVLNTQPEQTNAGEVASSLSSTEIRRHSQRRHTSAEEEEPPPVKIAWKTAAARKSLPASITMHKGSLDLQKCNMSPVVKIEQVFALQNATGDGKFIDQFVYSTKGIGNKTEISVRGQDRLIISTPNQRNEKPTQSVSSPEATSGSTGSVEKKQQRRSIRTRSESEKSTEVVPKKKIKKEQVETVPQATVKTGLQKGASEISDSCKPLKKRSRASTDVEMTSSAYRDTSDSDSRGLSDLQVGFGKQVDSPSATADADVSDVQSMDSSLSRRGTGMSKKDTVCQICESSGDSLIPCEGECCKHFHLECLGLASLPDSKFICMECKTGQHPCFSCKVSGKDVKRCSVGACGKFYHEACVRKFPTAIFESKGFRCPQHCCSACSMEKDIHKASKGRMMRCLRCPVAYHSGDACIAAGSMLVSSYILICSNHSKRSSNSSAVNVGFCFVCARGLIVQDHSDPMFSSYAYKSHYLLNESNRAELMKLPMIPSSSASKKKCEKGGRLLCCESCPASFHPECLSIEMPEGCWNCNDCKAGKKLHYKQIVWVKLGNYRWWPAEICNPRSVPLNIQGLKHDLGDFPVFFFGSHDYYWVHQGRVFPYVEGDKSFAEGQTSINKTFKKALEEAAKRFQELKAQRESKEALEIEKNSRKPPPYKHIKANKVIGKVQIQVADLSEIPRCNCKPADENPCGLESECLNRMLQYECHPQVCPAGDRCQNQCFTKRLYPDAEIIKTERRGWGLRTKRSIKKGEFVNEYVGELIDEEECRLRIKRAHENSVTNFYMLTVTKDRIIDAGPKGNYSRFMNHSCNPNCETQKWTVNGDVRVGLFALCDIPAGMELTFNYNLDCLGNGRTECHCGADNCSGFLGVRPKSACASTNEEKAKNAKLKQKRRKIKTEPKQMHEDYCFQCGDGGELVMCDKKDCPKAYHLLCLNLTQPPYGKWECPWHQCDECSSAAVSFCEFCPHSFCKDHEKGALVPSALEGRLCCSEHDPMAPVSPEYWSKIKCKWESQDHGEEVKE
The assay can be described thus: Binding affinity to NSD3 PWWP1 domain (unknown origin) assessed as aggregation temperature at 400 uM by heating at 25 to 85 degC by differential static light scattering method.

The target in assay [3] is DNA mismatch repair protein Msh6 (Homo sapiens) (UniProt P52701). The assay can be described thus: Binding affinity to MSH6 PWWP domain (unknown origin) assessed as aggregation temperature at 400 uM by heating at 25 to 85 degC by differential static light scattering method.
Chain of DNA mismatch repair protein Msh6 (Homo sapiens) (P52701 whole entry, the tested form may be a part): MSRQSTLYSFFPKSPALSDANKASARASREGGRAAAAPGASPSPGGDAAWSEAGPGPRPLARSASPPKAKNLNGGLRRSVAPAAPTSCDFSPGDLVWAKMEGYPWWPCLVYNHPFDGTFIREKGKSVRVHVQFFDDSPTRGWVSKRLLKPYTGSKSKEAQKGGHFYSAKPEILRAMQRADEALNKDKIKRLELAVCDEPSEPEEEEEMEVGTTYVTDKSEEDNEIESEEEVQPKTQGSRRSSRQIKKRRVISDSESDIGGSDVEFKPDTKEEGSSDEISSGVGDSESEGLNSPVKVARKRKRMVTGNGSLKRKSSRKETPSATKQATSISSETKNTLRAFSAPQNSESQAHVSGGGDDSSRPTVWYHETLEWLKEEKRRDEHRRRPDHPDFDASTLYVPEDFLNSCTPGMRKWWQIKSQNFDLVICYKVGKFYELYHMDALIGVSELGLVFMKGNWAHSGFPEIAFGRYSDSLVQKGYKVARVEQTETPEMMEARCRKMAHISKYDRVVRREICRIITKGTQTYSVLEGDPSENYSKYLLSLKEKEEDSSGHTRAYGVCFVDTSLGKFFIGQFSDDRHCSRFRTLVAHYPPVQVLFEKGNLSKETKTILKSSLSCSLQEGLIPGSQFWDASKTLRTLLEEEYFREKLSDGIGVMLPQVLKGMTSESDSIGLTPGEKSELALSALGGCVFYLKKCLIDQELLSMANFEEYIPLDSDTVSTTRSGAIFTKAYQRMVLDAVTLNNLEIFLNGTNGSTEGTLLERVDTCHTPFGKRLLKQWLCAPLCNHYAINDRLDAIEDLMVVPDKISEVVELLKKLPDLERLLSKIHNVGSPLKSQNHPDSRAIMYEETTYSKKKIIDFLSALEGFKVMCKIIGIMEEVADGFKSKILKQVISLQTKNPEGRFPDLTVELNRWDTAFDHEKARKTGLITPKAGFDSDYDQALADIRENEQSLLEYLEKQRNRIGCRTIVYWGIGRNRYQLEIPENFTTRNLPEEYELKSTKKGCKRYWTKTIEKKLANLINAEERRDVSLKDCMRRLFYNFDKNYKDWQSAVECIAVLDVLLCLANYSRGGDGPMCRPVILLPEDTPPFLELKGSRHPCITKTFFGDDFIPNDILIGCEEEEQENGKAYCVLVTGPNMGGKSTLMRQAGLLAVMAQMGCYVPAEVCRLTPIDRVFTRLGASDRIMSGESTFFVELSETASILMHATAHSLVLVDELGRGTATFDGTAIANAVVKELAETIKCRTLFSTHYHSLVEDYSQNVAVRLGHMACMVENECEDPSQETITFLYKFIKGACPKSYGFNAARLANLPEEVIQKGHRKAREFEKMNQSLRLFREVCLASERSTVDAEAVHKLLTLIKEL

SMILES strings stand for the structures. Calls of active or inactive are those of the source. The calls are words filed in the database; no cut-off is given here.

By Kd is commonly meant the constant that tells how readily two partners part at equilibrium. With `N#Cc1ccc(C(C(N)=O)N2CCC2c2ccc(Cl)cc2)cc1` (stereo not drawn), the equilibrium dissociation constant (Kd) in assay [1] came out at 8.9 µM. Besides, the result in assay [2] and in assay [3] was inactive.
